Experimental findings from ChEMBL document CHEMBL1131003, “Nonsymmetric P2/P2' cyclic urea HIV protease inhibitors. Structure-activity relationship, bioavailability, and resistance profile of monoindazole-substituted P2 analogues” (J Med Chem, 1998) are described below.

Data set [1] has as its target Human immunodeficiency virus type 1 protease (Human immunodeficiency virus 1, UniProt Q72874). Kind of data set: Inhibitory activity against HIV protease. A digest of the protocol: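 Ki for HIV protease, measured by cleavage of a fluorescent substrate with HPLC analysis, following the earlier method.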
The test system of a further data set is MT2. Kind of data set: Antiviral potency evaluated by measuring accumulation of viral RNA transcripts 3 days after infection of MT-2 cells with HIV-1 RF. The conditions noted are these: Homo sapiens, MT2, 72 h. The data set is classed as functional.
Data set [2] deals with Human immunodeficiency virus type 1 protease (Human immunodeficiency virus 1) (UniProt Q72874). Kind of data set: Antiviral activity against mutant virus HIV-1 mutant (84V/82F) strain. The format is functional. A digest of the protocol: (§1)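 I84V single and I84V/V82F double mutant HIV-1, both from in vitro selection under a cyclic urea inhibitor. IC90 measured by yield reduction assay.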

The target is the same in data set [3]. Kind of data set: Antiviral activity against mutant virus HIV-1 mutant (84V) strain. The data set is classed as functional. Summed up:
as §1

Data set [4] has the same target. Kind of data set: Antiviral activity against ritonavir virus (HIV-1 mutated at 46I/63P/71V/82F/84V and resistant to ritonavir). The format is functional. A digest of the protocol: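 Mutant HIV-1 viruses carrying protease substitutions seen in ritonavir- or indinavir-treated patient isolates; the ritonavir virus carries 46I/63P/71V/82F/84V. IC90 read from a viral p24 readout, following the earlier method.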

Data set [5] shares this target. Kind of data set: Antiviral activity against indinavir virus (HIV-1 mutated at 10R/63P/71V/82T/84V and resistant to indinavir).
Data set [6] in a line: Peak plasma concentration was measured in dogs. The data set is classed as ADME, organism-based, Canis lupus familiaris. The conditions noted are these: dog.
The nature of data set [7]: Oral bioavailability in dog (dose 10 mg/kg). The format is ADME, organism-based, Canis lupus familiaris. To be noted: in vivo. Summed up: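 Dogs, n = 3 per group, given 10 mg/kg in a propylene glycol/polyethylene glycol 400/water formulation, dosed orally and intravenously. F% = AUC po/AUC iv, with AUC from time zero to infinity of the plasma concentration-time curve, normalized for dose.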

The structures appear in SMILES notation.

In the case of `O=C1N(Cc2cccc(NCc3nc4ccccc4[nH]3)c2)[C@H](Cc2ccccc2)[C@H](O)[C@@H](O)[C@@H](Cc2ccccc2)N1Cc1ccc2[nH]ncc2c1`, the affinity in data set [1], expressed as Ki, was 0.016 nM. In the data set with MT2, this molecule registered a concentration for an effect of 90% (IC90) of 63 nM. Besides, the IC90 mutant/IC90 WT in data set [2] worked out at 3; in data set [3], 1.

Take `O=C1N(Cc2cccc(NCc3nc4ccccc4s3)c2)[C@H](Cc2ccccc2)[C@H](O)[C@@H](O)[C@@H](Cc2ccccc2)N1Cc1ccc2[nH]ncc2c1`: the inhibitory constant (Ki) in data set [1] was found to be 0.059 nM. The results for the IC90 mutant/IC90 WT in data set [4], in data set [2] and in data set [3] were 25, 20 and 3.3, respectively. Besides, the 90% effect concentration (IC90) in the data set with MT2 came out at 5 nM.

`Nc1ccc(CN2C(=O)N(Cc3ccc4[nH]ncc4c3)[C@H](Cc3ccccc3)[C@H](O)[C@@H](O)[C@H]2Cc2ccccc2)cc1-c1cc[nH]n1` registered a Ki in data set [1] of 0.025 nM. In addition, the IC90 mutant/IC90 WT in data set [4] stood at 2.1; in data set [2], 20; in data set [3] it was 2.2. This molecule also showed an IC90 in the data set with MT2 of 22 nM.

In data set [1], `O=C(Nc1nccs1)c1cccc(CN2C(=O)N(Cc3ccc4[nH]ncc4c3)[C@H](Cc3ccccc3)[C@H](O)[C@@H](O)[C@H]2Cc2ccccc2)c1` registered an inhibition constant Ki of 0.016 nM. For the same molecule, the IC90 mutant/IC90 WT turned out to be 7.3 in data set [5], 9 in data set [4], 22 in data set [2] and 2 in data set [3]. The 90% effect level in the data set on MT2 (IC90) was put at 8 nM.

As for `O=C(Nc1ncc[nH]1)c1cccc(CN2C(=O)N(Cc3cccc(C(=O)Nc4ncc[nH]4)c3)[C@H](Cc3ccccc3)[C@H](O)[C@@H](O)[C@H]2Cc2ccccc2)c1`, the IC90 mutant/IC90 WT in data set [5] came to 0.4; in data set [4], 0.2; in data set [2] it was 0.7; in data set [3] it was 0.7. This molecule also showed an IC90 in the data set on MT2 of 60 nM.

Take `O=C1N(Cc2cccc(-c3nc[nH]n3)c2)[C@H](Cc2ccccc2)[C@H](O)[C@@H](O)[C@@H](Cc2ccccc2)N1Cc1ccc2[nH]ncc2c1`: the inhibition constant Ki in data set [1] stood at 0.041 nM. Further, the IC90 mutant/IC90 WT stood at 3.8 in data set [4], 18 in data set [2] and 3.3 in data set [3]. In the data set on MT2, this molecule yielded an IC90 of 24 nM.

As to `Nc1cccc(CN2C(=O)N(Cc3cccc(N)c3)[C@H](Cc3ccccc3)[C@H](O)[C@@H](O)[C@H]2Cc2ccccc2)c1` [MOZENAVIR], the IC90 mutant/IC90 WT in data set [5] is 27; in data set [4], 49; in data set [2], 100; in data set [3] it was 10. The molecule also had a 90% effect concentration (IC90) in the data set on MT2 of 130 nM.

`N=C(NO)c1cccc(CN2C(=O)N(Cc3cccc(/C(N)=N/O)c3)[C@H](Cc3ccccc3)[C@H](O)[C@@H](O)[C@H]2Cc2ccccc2)c1`: the Ki in data set [1] was < 0.01 nM. Further, the 90% effect level in the data set with MT2 (IC90) was put at 300 nM. Further, the IC90 mutant/IC90 WT in data set [2] was found to be 0.7; in data set [3], 1.

For the molecule `Nc1ccc(CN2C(=O)N(Cc3ccc4[nH]ncc4c3)[C@H](Cc3ccccc3)[C@H](O)[C@@H](O)[C@H]2Cc2ccccc2)cc1-n1cncn1`, in data set [1], the Ki was 0.029 nM. In addition, the IC90 mutant/IC90 WT is 9 in data set [4], 20 in data set [2] and 1 in data set [3]. Also, the IC90 in the data set on MT2 amounted to 35 nM. In data set [6], this molecule came in with a peak concentration (Cmax) of 500 nM.

In data set [1], `Cc1ccc(NC(=O)c2cccc(CN3C(=O)N(Cc4ccc5[nH]ncc5c4)[C@H](Cc4ccccc4)[C@H](O)[C@@H](O)[C@H]3Cc3ccccc3)c2)nc1` had a Ki of 0.048 nM. In the data set on MT2, this molecule showed an IC90 of 4 nM. The Cmax in data set [6] was < 50 nM.

As to `Nc1ccc(CN2C(=O)N(Cc3ccc4[nH]ncc4c3)[C@H](Cc3ccccc3)[C@H](O)[C@@H](O)[C@H]2Cc2ccccc2)cc1`, the inhibition constant Ki in data set [1] was determined as 0.03 nM. The IC90 mutant/IC90 WT in data set [4] was determined as 170; in data set [2] it was 240; in data set [3] it was 31. In addition, the bioavailability in data set [7] is 100%. The molecule also registered an IC90 with MT2 of 11 nM. For the same molecule, in data set [6], the highest concentration (Cmax) came to 10600 nM.

With `Nc1ccc(CN2C(=O)N(Cc3ccc4[nH]ncc4c3)[C@H](Cc3ccccc3)[C@H](O)[C@@H](O)[C@H]2Cc2ccccc2)cc1-n1cccn1`, the affinity in data set [1], expressed as Ki, was 0.045 nM. The figures for the IC90 mutant/IC90 WT in data set [4], in data set [2] and in data set [3] were 70, 50 and 3.3, respectively. In the data set with MT2, this molecule returned an IC90 of 6 nM.

Molecule `O=C(Cc1ccccn1)c1cccc(CN2C(=O)N(Cc3ccc4[nH]ncc4c3)[C@H](Cc3ccccc3)[C@H](O)[C@@H](O)[C@H]2Cc2ccccc2)c1` displayed a Ki in data set [1] of 0.073 nM. Moreover, the IC90 mutant/IC90 WT was determined as 10 in data set [4], 5 in data set [2] and 1 in data set [3]. The molecule further came in with an IC90 in the data set on MT2 of 15 nM. In data set [6], the Cmax came out at 700 nM.

In turn, `Nc1cccc(CN2C(=O)N(Cc3ccc4[nH]ncc4c3)[C@H](Cc3ccccc3)[C@H](O)[C@@H](O)[C@H]2Cc2ccccc2)c1` displayed an inhibition constant Ki in data set [1] of 0.03 nM. For the same molecule, the IC90 mutant/IC90 WT came out at 20 in data set [5], 75 in data set [4], 200 in data set [2] and 6.8 in data set [3]. The molecule also had a bioavailability in data set [7] of 93%. In the data set on MT2, this molecule showed an IC90 of 11 nM. The molecule also came in with a Cmax in data set [6] of 7200 nM.

As for `O=C1N(Cc2ccc(CO)cc2)[C@H](Cc2ccccc2)[C@H](O)[C@@H](O)[C@@H](Cc2ccccc2)N1Cc1ccc(CO)cc1` [DMP-323], the IC90 mutant/IC90 WT turned out to be 18 in data set [5], 93 in data set [4], 97 in data set [2] and 28 in data set [3]. The molecule further gave an IC90 in the data set with MT2 of 57 nM.

In data set [1], `CC(=O)c1cccc(CN2C(=O)N(Cc3ccc4[nH]ncc4c3)[C@H](Cc3ccccc3)[C@H](O)[C@@H](O)[C@H]2Cc2ccccc2)c1` displayed a Ki of 0.036 nM. This molecule registered a bioavailability in data set [7] of 25%. In the data set with MT2, this molecule yielded an IC90 of 15 nM. The same molecule returned a maximum concentration (Cmax) in data set [6] of 1300 nM.

Regarding `CNc1cc(CN2C(=O)N(Cc3ccc4[nH]ncc4c3)[C@H](Cc3ccccc3)[C@H](O)[C@@H](O)[C@H]2Cc2ccccc2)ccc1F`, the Ki in data set [1] is 0.027 nM. In data set [7], this molecule had a bioavailability of 14%. The 90% effect level in the data set with MT2 (IC90) was put at 7 nM. In addition, the highest level in data set [6] (Cmax) was 670 nM.

On to `CNc1cccc(CN2C(=O)N(Cc3ccc4[nH]ncc4c3)[C@H](Cc3ccccc3)[C@H](O)[C@@H](O)[C@H]2Cc2ccccc2)c1`, for which affinity in data set [1] was put at a Ki of 0.039 nM. Also, in data set [7], the bioavailability came to 92%. The molecule further showed an IC90 with MT2 of 8 nM. The same molecule displayed a maximum concentration (Cmax) in data set [6] of 8000 nM.

In the case of `O=C(Cn1cncn1)c1cccc(CN2C(=O)N(Cc3ccc4[nH]ncc4c3)[C@H](Cc3ccccc3)[C@H](O)[C@@H](O)[C@H]2Cc2ccccc2)c1`, the inhibitory constant (Ki) in data set [1] was determined as 0.022 nM. In the data set on MT2, this molecule came in with an IC90 of 51 nM. Moreover, the Cmax in data set [6] was found to be 150 nM.

In general, Ki refers to the dissociation constant of the complex between target and ligand, obtained from inhibition or displacement. The IC90 is the point of the concentration-response curve where the effect stands at 90%. Usually Cmax stands for the highest concentration seen after dosing. As usually defined, the bioavailability is dose-corrected exposure relative to a reference, in per cent. Read a high bioavailability as good availability.
